Results reported in ChEMBL document CHEMBL1128377, “Novel inhibitors of potassium ion channels on human T lymphocytes” (J Med Chem, 1995).

How the values were obtained:
[1] = molecular target: T1, Potassium voltage-gated channel subfamily A member 3 (Homo sapiens, UniProt P22001); assay: Concentration inhibiting [125I]ChTX (charybdotoxin) binding to N-type potassium channel.
[2] = Inhibition of [3H]dofetilide binding to guinea pig cardiac potassium (K+) channels.; set-up: species or system Cavia porcellus
Outline: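 Radioligand binding of [3H]dofetilide to guinea pig cardiac myocytes, run by a previously published method. The IC50 is reported as the mean of at least two determinations.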

[3] = molecular target: T1, Potassium voltage-gated channel subfamily A member 3; assay: Inhibition of outward potassium currents (IKn) in human T-lymphocyte N-type potassium channels.; assay type: functional
Outline: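 Whole-cell patch clamp held at -80 mV, with 150 ms steps to 30 mV once per minute and stabilization for >6 min. Test agent was perfused at one fixed concentration per cell for 6 min. The first pulse gave closed-channel block and the next gave open-channel block. Peak outward current was compared with predrug current as percent blocked. IC50 was fitted from n > 9 data points.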

[4] = Partition coefficient (logP) (HPLC); assay type: physicochemical; details: octanol/water
[5] = Acid dissociation constant was determined; assay type: ADME
[6] = species: Cavia porcellus; assay: Inhibition of [3H]dofetilide binding to guinea pig cardiac myocytes potassium (K+) channels at 400 nM
[7] = species: Cavia porcellus; assay: Inhibition of [3H]dofetilide binding to cardiac potassium (K+) channels at 400 nM

T1 sequence (P22001 whole entry): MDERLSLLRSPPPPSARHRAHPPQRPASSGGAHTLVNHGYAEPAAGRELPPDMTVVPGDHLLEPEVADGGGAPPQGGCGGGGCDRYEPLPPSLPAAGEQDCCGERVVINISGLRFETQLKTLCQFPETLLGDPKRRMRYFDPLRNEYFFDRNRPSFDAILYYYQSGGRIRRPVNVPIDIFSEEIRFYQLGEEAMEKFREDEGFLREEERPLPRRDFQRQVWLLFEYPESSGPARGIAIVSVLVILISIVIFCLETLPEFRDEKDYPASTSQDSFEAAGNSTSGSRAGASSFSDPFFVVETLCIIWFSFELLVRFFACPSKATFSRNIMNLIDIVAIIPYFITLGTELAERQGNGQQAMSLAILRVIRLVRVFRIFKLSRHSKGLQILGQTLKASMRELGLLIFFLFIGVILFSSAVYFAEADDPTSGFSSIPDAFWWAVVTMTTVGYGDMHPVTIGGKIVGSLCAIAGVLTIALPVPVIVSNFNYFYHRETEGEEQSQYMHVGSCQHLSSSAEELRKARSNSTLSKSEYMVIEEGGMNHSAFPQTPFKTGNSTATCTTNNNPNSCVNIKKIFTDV

SMILES	IC50 [1] [nM]	IC50 [2] [nM]	IC50 [3] [nM]	also measured
CCCCC/N=c1\ccn(Cc2ccc(Cl)cc2)c2cc(C(F)(F)F)ccc12	239	90	–	–
CCCCCC/N=c1\ccn(Cc2ccccc2)c2ccc(OC)cc12	47	680	267	–
CCCCCC/N=c1\ccn(Cc2ccccc2Cl)c2cc(Cl)ccc12	190	780	216	–
CCCCCC/N=c1\ccn(Cc2ccccc2)c2c(OC)cccc12	–	210	–	–
N=c1ccn(Cc2ccccc2)c2cc(Cl)ccc12	> 8000	–	–	–
CCCCC/N=c1\ccn(C2CCc3ccccc32)c2cc(Cl)ccc12 (stereo not given)	2300	870	–	–
Clc1ccc2/c(=N/C34CC5CC(CC(C5)C3)C4)ccn(Cc3ccccc3)c2c1	1170	157	–	–
CCCC/N=c1\ccn(CCCc2ccccc2)c2cc(Cl)ccc12	471	–	–	logP [4]: 3.82; pKa [5]: 11.4
Clc1ccc(C/N=c2\ccn(Cc3ccccc3Cl)c3cc(Cl)ccc23)c(Cl)c1	550	2380	259	–
CCC/N=c1\ccn(Cc2ccccc2)c2cc(Cl)ccc12	544	–	3160	–
CCCCCCNc1cc[n+](-c2ccccc2)c2c(-c3ccccc3)cc(OC)cc12	240	–	–	logP [4]: 3.73
CCCCCCNc1cc[n+](-c2ccccc2)c2c(-c3ccccc3)cccc12	930	–	–	logP [4]: 3.89; pKa [5]: 9.58
CCCCC/N=c1\ccn(Cc2ccc(Cl)cc2)c2c(F)cccc12	–	310	–	–
CCCCCCNc1cc[n+](C)c2c(-c3ccccc3)cccc12	240	223	602	–
CCCCCC/N=c1\ccn(Cc2ccc(OC)cc2)c2cc(Cl)ccc12	88	–	329	–
O=C(O)CC/N=c1\ccn(Cc2ccccc2Cl)c2cc(Cl)ccc12	> 10000	–	–	–
C[N+](C)(C)CCC/N=c1\ccn(Cc2ccccc2Cl)c2cc(Cl)ccc12	> 30000	–	> 10000	–
CNCCC/N=c1\ccn(Cc2cccc(Cl)c2)c2cc(Cl)ccc12	> 30000	–	–	–

SMILES	IC50 [1] [nM]	IC50 [2] [nM]	IC50 [3] [nM]	also measured
C/N=c1\ccn(Cc2ccccc2)c2cc(Cl)ccc12	> 5000	–	–	inhibition [6]: 24%
CCCC/N=c1\ccn(Cc2ccccc2)c2cc(Cl)ccc12	198	–	2620	inhibition [7]: 24%
CCCCCC/N=c1\ccn(Cc2ccc(Cl)cc2)c2cc(Cl)ccc12	100	3230	–	–
CCN(CC)CC/N=c1\ccn(Cc2ccccc2Cl)c2cc(Cl)ccc12	–	57	–	–
CCCCCC/N=c1\ccn(Cc2ccccc2)c2cc(Cl)ccc12	32	820	335	pKa [5]: 11.5
CC(C)CCCC(C)/N=c1\ccn(Cc2ccccc2)c2cc(Cl)ccc12 (stereo not given)	817	175	1680	–
CCCCC/N=c1\ccn(Cc2ccc(Cl)cc2)c2ccc(OC)cc12	–	1990	–	–
CC(C)C/N=c1\ccn(Cc2ccccc2)c2cc(Cl)ccc12	206	2000	–	–
CCCCCCC/N=c1\ccn(Cc2ccccc2)c2cc(Cl)ccc12	117	2500	249	–
CCCCCC/N=c1\ccn(Cc2ccccc2)c2ccccc12	164	–	1050	–
Clc1ccc(/N=c2\ccn(Cc3ccccc3Cl)c3cc(Cl)ccc23)c(Cl)c1	> 30000	> 30000	> 10000	–
CCCCCCCC/N=c1\ccn(Cc2ccccc2)c2cc(Cl)ccc12	280	2400	351	–
CCCCCC/N=c1\ccn(Cc2ccc(Cl)c(Cl)c2)c2cc(Cl)ccc12	310	> 3500	231	logP [4]: 4.64; pKa [5]: 11.5
CCCCCCOc1ccc(Cc2ccccc2)c2ccccc12	> 5000	–	–	–
CCCCCCOc1cc[n+](Cc2ccccc2)c2cc(Cl)ccc12	828	–	–	logP [4]: 3.62; pKa [5]: 11.2
CCCCC/N=c1\ccn(Cc2ccc(Cl)cc2)c2ccc(C(F)(F)F)cc12	340	140	213	–
CCCCC/N=c1\ccn(Cc2ccccc2)c2cc(Cl)ccc12	–	1300	250	–
